Experimental data taken from ChEMBL document CHEMBL3627671, “Novel derivatives of nitro-substituted salicylic acids: Synthesis, antimicrobial activity and cytotoxicity” (Bioorg Med Chem, 2015).

What was measured:
Format in all cases: functional
Pichia kudriavzevii [1] = test: Antifungal activity against Candida krusei E28 after 24 hrs by microdilution broth method; details: E28, 24 h
Summary of the method: (§1)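 CLSI M27-A3 broth microdilution in RPMI 1640 with glutamine, buffered to pH 7.0 with MOPS; DMSO diluent. Yeast inoculum 5 × 10^3 ± 0.2 CFU/mL. Moulds grown on Sabouraud agar 3–10 days before spore harvest, final inoculum 0.5-5 × 10^4 CFU/mL, checked in a Bürker chamber. Incubated dark, humid, 35 °C, read at 24 and 48 h visually and at 540 nm. MIC taken as ≥80% (yeasts) or ≥50% (filamentous) growth reduction versus control.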

Candida tropicalis [2] = test: Antifungal activity against Candida tropicalis 156 after 48 hrs by microdilution broth method; details: Candida tropicalis, 156, 48 h; summary of the method: as §1
[3] = system: Mycobacterium tuberculosis; test: Antimycobacterial activity against Mycobacterium tuberculosis H37Rv 331/88 after 14 days; details: H37Rv 331/88, 336 h
[4] = system: Mycobacterium tuberculosis; test: Antimycobacterial activity against Mycobacterium tuberculosis H37Rv 331/88 after 21 days; details: H37Rv 331/88, 504 h
[5] = system: Staphylococcus epidermidis; test: Antibacterial activity against Staphylococcus epidermidis H 6966/08 after 24 hrs by microdilution broth method; details: H 6966/08, 24 h
Summary of the method: (§2)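 Mueller-Hinton broth microdilution (modified M07-A07), pH 7.4 (±0.2). Compounds dissolved in DMSO, tested at final 500 to 0.49 µmol/L. Inoculum in sterile water matched to 0.5 McFarland. Incubated in the dark, humid atmosphere, 35 °C, read at 24 and 48 h visually and at 540 nm. MIC taken as ≥95% growth reduction (IC95) versus control.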

Klebsiella pneumoniae [6] = test: Antibacterial activity against Klebsiella pneumoniae D 11750/08 after 48 hrs by microdilution broth method; details: D 11750/08, 48 h; summary of the method: as §2
[7] = system: Trichophyton mentagrophytes; test: Antifungal activity against Trichophyton mentagrophytes 445 after 48 hrs by microdilution broth method; details: Trichophyton mentagrophytes, 445, 48 h
Klebsiella pneumoniae [8] = test: Antibacterial activity against ESBL-positive Klebsiella pneumoniae J 14368/08 after 48 hrs by microdilution broth method; details: J 14368/08, 48 h; summary of the method: as §2
Staphylococcus aureus [9] = test: Antibacterial activity against methicillin-resistant Staphylococcus aureus H 5996/08 after 24 hrs by microdilution broth method; details: H 5996/08, 24 h
Lichtheimia corymbifera [10] = test: Antifungal activity against Absidia corymbifera 272 after 24 hrs by microdilution broth method; details: Lichtheimia corymbifera, 272, 24 h; summary of the method: as §1
Escherichia coli [11] = test: Antibacterial activity against Escherichia coli CCM4517 after 48 hrs by microdilution broth method; details: CCM4517, 48 h; summary of the method: as §2
[12] = system: Trichophyton mentagrophytes; test: Antifungal activity against Trichophyton mentagrophytes 445 after 24 hrs by microdilution broth method; details: Trichophyton mentagrophytes, 445, 24 h
Mycobacterium kansasii [13] = test: Antimycobacterial activity against Mycobacterium kansasii 6509/96 after 14 days; details: 6509/96, 336 h
Summary of the method: (§3)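 Šula's semisynthetic medium micromethod at 37 °C, read after 7, 14 and 21 days. The 1.0 McFarland suspension was diluted 10^-4. MIC determined. 6509/96 is a clinical isolate.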

Escherichia coli [14] = test: Antibacterial activity against Escherichia coli CCM4517 after 24 hrs by microdilution broth method; details: CCM4517, 24 h; summary of the method: as §2
Trichosporon asahii [15] = test: Antifungal activity against Trichosporon asahii 1188 after 48 hrs by microdilution broth method; details: Trichosporon asahii, 1188, 48 h; summary of the method: as §1
Candida tropicalis [16] = test: Antifungal activity against Candida tropicalis 156 after 24 hrs by microdilution broth method; details: Candida tropicalis, 156, 24 h; summary of the method: as §1
Aspergillus fumigatus [17] = test: Antifungal activity against Aspergillus fumigatus 231 after 48 hrs by microdilution broth method; details: Aspergillus fumigatus, 231, 48 h; summary of the method: as §1
Pseudomonas aeruginosa [18] = test: Antibacterial activity against Pseudomonas aeruginosa CCM 1961 after 24 hrs by microdilution broth method; details: CCM 1961, 24 h; summary of the method: as §2
Nakaseomyces glabratus [19] = test: Antifungal activity against Candida glabrata 20/I after 24 hrs by microdilution broth method; summary of the method: as §1
Staphylococcus aureus [20] = test: Antibacterial activity against methicillin-resistant Staphylococcus aureus H 5996/08 after 48 hrs by microdilution broth method; details: H 5996/08, 48 h
Enterococcus sp. [21] = test: Antibacterial activity against Enterococcus sp. J 14365/08 after 24 hrs by microdilution broth method; details: J 14365/08, 24 h; summary of the method: as §2
Aspergillus fumigatus [22] = test: Antifungal activity against Aspergillus fumigatus 231 after 24 hrs by microdilution broth method; details: Aspergillus fumigatus, 231, 24 h; summary of the method: as §1
Staphylococcus aureus [23] = test: Antibacterial activity against Staphylococcus aureus CCM 4516/08 after 48 hrs by microdilution broth method; details: CCM 4516/08, 48 h
Pseudomonas aeruginosa [24] = test: Antibacterial activity against Pseudomonas aeruginosa CCM 1961 after 48 hrs by microdilution broth method; details: CCM 1961, 48 h; summary of the method: as §2
Mycobacterium kansasii [25] = test: Antimycobacterial activity against Mycobacterium kansasii 235/80 after 21 days; details: 235/80, 504 h; summary of the method: as §3
Enterococcus sp. [26] = test: Antibacterial activity against Enterococcus sp. J 14365/08 after 48 hrs by microdilution broth method; details: J 14365/08, 48 h; summary of the method: as §2
Mycobacterium avium [27] = test: Antimycobacterial activity against Mycobacterium avium 330/80 after 14 days; details: 330/80, 336 h
Staphylococcus aureus [28] = test: Antibacterial activity against Staphylococcus aureus CCM 4516/08 after 24 hrs by microdilution broth method; details: CCM 4516/08, 24 h
Trichosporon asahii [29] = test: Antifungal activity against Trichosporon asahii 1188 after 24 hrs by microdilution broth method; details: Trichosporon asahii, 1188, 24 h; summary of the method: as §1
Pichia kudriavzevii [30] = test: Antifungal activity against Candida krusei E28 after 48 hrs by microdilution broth method; details: E28, 48 h; summary of the method: as §1
Nakaseomyces glabratus [31] = test: Antifungal activity against Candida glabrata 20/I after 48 hrs by microdilution broth method; summary of the method: as §1
Mycobacterium avium [32] = test: Antimycobacterial activity against Mycobacterium avium 330/80 after 21 days; details: 330/80, 504 h
Mycobacterium kansasii [33] = test: Antimycobacterial activity against Mycobacterium kansasii 6509/96 after 7 days; details: 6509/96, 168 h; summary of the method: as §3
Lichtheimia corymbifera [34] = test: Antifungal activity against Absidia corymbifera 272 after 48 hrs by microdilution broth method; details: Lichtheimia corymbifera, 272, 48 h; summary of the method: as §1
Klebsiella pneumoniae [35] = test: Antibacterial activity against ESBL-positive Klebsiella pneumoniae J 14368/08 after 24 hrs by microdilution broth method; details: J 14368/08, 24 h; summary of the method: as §2
Klebsiella pneumoniae [36] = test: Antibacterial activity against Klebsiella pneumoniae D 11750/08 after 24 hrs by microdilution broth method; details: D 11750/08, 24 h; summary of the method: as §2
Mycobacterium kansasii [37] = test: Antimycobacterial activity against Mycobacterium kansasii 235/80 after 14 days; details: 235/80, 336 h; summary of the method: as §3
[38] = system: Staphylococcus epidermidis; test: Antibacterial activity against Staphylococcus epidermidis H 6966/08 after 48 hrs by microdilution broth method; details: H 6966/08, 48 h; summary of the method: as §2
Candida albicans [39] = test: Antifungal activity against Candida albicans ATCC 44859 after 48 hrs by microdilution broth method; details: ATCC 44859, 48 h; summary of the method: as §1
Mycobacterium kansasii [40] = test: Antimycobacterial activity against Mycobacterium kansasii 6509/96 after 21 days; details: 6509/96, 504 h; summary of the method: as §3
Mycobacterium kansasii [41] = test: Antimycobacterial activity against Mycobacterium kansasii 235/80 after 7 days; details: 235/80, 168 h; summary of the method: as §3
Candida albicans [42] = test: Antifungal activity against Candida albicans ATCC 44859 after 24 hrs by microdilution broth method; details: ATCC 44859, 24 h; summary of the method: as §1

Measured: MIC

O=C(Nc1cccc(F)c1)c1cc([N+](=O)[O-])ccc1O
62.5 µM: Mycobacterium kansasii [13] | Mycobacterium kansasii [25] | Mycobacterium kansasii [37] | Mycobacterium kansasii [40]
500 µM: [7] | [12]
16 µM: [3] | Mycobacterium kansasii [41]
125 µM: [5] | Staphylococcus aureus [9] | Staphylococcus aureus [20] | Staphylococcus aureus [23] | Mycobacterium avium [27] | Staphylococcus aureus [28] | Mycobacterium avium [32]
32 µM: [4] | Mycobacterium kansasii [33]
250 µM: [38]
> 500 µM: all other assays above
